Runt-CBFb FRET: Runt domain-CBFb interaction inhibition. Q01196+Q13951. Cerulean-Runt/Venus-CBFb FRET ratio 530/480, 1 h. inhibition, % at 20 µM. 0.46% of 220,000 active. AID 1496;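 active means inhibition over about 50% at 20 µM in the single-dose screen, limit read from the data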;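 further: 0% = DMSO wells and 100% = excess unlabeled CBFb competitor control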
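Doses: 20 µM compound in 1% DMSO | Material: Cerulean-labeled Runt domain protein | Amount: Each fluorescent fusion protein 100 nM | Schedule: Two 1 h room-temperature incubations shielded from light | Measured by: FRET fluorescence | Evaluation: Loss of energy transfer signal | Controls: Unlabeled CBFb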
RanGTP-Imp inh: inhibitors of RanGTP-importin-beta interaction, primary screen, biochemical, FRET, CFP-Ran, YFP-importin-beta, homogeneous. AID 2216. inhibition, % (concentration not given with the values). cell-free CFP-Ran/YFP-importin-beta FRET ratio. 1.1% of 300,000 active;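 active means more than half of the replicate wells show a fall in the fluorescence ratio signal beyond about 16%, limit read from the data, passing the limit was not always enough; inconclusive means exactly half of the replicate wells pass the set limit; inactive means fewer than half of replicates pass the limit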;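 further: 0% = DMSO wells and 100% = Ran loaded with GDP instead of GTP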
Hck Nef HTS: blocks Nef-activated human Hck kinase; Recombinant Hck-YEEI plus Nef, Z-Lyte FRET kinase assay; 0.68% of 220,000 active; P08631; inhibition, % at 20 µM;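 active means Hck-Nef kinase inhibition above about 50%, limit read from the data; inactive means inhibition below that limit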;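 further: 0% = DMSO with Hck plus Nef and 100% = Hck alone without Nef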
Target sequence (P08631 whole entry, looked up): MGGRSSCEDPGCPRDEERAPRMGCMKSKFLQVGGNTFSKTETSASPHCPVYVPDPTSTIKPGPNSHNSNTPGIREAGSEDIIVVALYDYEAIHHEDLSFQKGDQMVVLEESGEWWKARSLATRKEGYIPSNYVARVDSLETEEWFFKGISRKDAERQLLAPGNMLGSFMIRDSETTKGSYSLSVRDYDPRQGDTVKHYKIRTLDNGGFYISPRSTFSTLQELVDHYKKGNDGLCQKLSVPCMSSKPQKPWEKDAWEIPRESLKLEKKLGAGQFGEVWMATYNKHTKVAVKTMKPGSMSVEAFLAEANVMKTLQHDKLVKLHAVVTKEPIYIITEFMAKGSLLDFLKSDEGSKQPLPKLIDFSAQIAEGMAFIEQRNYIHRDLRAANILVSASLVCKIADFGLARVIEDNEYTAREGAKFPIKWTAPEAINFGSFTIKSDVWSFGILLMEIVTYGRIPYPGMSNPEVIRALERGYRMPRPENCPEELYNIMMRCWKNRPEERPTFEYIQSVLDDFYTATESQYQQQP
TNF death inh: blocks TNF-alpha induced death of Jurkat FADD-/- cells; Jurkat FADD-/- TNF necroptosis rescue, ATP luminescence, 24 h; 0 = TNF only, 100 = no-TNF cells; activation (protection from cell death), % at 10 µM; 0.068% of 220,000 active; AID 463075;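 active means activation, meaning protection from cell death, of at least 50% relative to plate controls; inactive means activation below 50%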;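 further: necroptosis triggered by 40 ng/mL TNF-alpha added together with compound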
zVAD death inh: L929 zVAD cell death inhibition. L929 zVAD necroptosis rescue, ATP luminescence, 24 h; with zVAD 60 µM. viability rescue, % at 10 µM. 0.38% of 220,000 active;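 active means activation, scaled between plate controls, above about 75%, limit read from the data; inactive means activation under that limit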;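 further: 0% = zVAD with DMSO and 100% = DMSO alone without zVAD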
Runt-SMMHC FRET: blocks binding of human RUNX1 Runt domain to CBFb-SMMHC | Q01196+Q13951 | Cerulean-Runt/Venus-CBFb-SMMHC FRET ratio 530/480, 1 h | inhibition, % at 20 µM | 0.74% of 220,000 active | AID 1434;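 active means mean inhibition across duplicate retests at 20 µM reaching about 50%, limit read from the data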;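 further: 0% = DMSO wells and 100% = wells with excess untagged CBFb-SMMHC; inhibitors lower the FRET ratio by blocking Runt binding to CBFb-SMMHC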
Hck Nef conf: confirmation of Hck-Nef kinase inhibitors. shares compounds with Hck Nef HTS. Recombinant Hck-YEEI:Nef, Z-Lyte FRET kinase assay. calls only at 10 µM. 28% of 1,300 active;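 active means average inhibition of at least 50%, with Z-scores no higher than 3 in both the phospho-tyrosine peptide and fluorescence counterscreens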
* marks the source's active call; other numbers are inactive results; i = inactive; ? = inconclusive; . = no result given; + = active, no number. Hits are enriched below; roughly 2.1% of the tested compounds scored in any of these assays.

SMILES	Runt-CBFb FRET	RanGTP-Imp inh	Hck Nef HTS	TNF death inh	zVAD death inh	Runt-SMMHC FRET	Hck Nef conf
COc1ccccc1N(CC(=O)NC1CCCC1)C(=O)CCC(=O)Nc1ccccn1	.	4	.	.	.	.	.
CSc1cccc(NC(=O)CN(C)S(=O)(=O)c2cnc[nH]2)c1	.	2	.	.	.	.	.
O=C(c1c[nH]c(C(=O)C(Cl)(Cl)Cl)c1)c1ccccc1Br	0	0	79*	-6	-1	0	i
CC(=O)Nc1sc(N/N=C/c2ccccc2)nc1-c1ccc(C)cc1	6	3	69*	1	29	-3	i
C=CCNC(=O)CN1CCN(C(c2ccccc2)c2ccccc2)CC1	.	-4	.	.	.	.	.
Brc1ccc(-c2nc(N/N=C/c3cccnc3)c3ccccc3n2)cc1	-12	-3	-4	-24	-5	-9	.
CCCC(NC(=O)CCl)c1ccccc1 (stereo unspecified)	2	-1	-1	0	8	1	.
CN1CCN(Cc2cc(=O)oc3cc4c(cc23)CCC4)CC1	3	-1	0	0	0	2	.
CC1(C)Cc2c(cnn2-c2cccc(F)c2)C(NC(=O)CCc2cnccn2)C1 (stereo unspecified)	.	2	.	.	.	.	.
COc1ccc(N=C2NC(=O)/C(=C\C=C\c3ccco3)S2)cc1	5	4	88*	-1	6	-20	+
S=C(NCCc1ccccc1)Nc1ccc(N2CCCCC2)cc1	.	0	.	.	.	.	.
CCc1cc2c3c(c(=O)oc2cc1O)CCCC3	96*	?	91*	0	0	144*	.
c1csc(-c2nc3nc4ccccc4nc3n2Cc2ccc3c(c2)OCO3)c1	-2	.	6	-3	1	-1	.
COc1ccc(/C=N/NC(=O)c2cc(C(C)(C)C)[nH]n2)cc1COc1ccc(F)cc1F	-2	51*	58*	2	22	-1	i
COc1ccc(-c2ccc(/C=N/NC(=O)Cc3nnc(N)s3)o2)cc1Cl	8	2	79*	-4	0	-2	i
Cc1ccc(C(=O)NC(C)c2nc3ccccc3n2CC(=O)Nc2c(C)cc(C)cc2C)cc1 (stereo unspecified)	-2	-1	57*	2	0	0	i
CN(CC(=O)Nc1ccccc1Br)C(=O)C1CCN(C(=O)c2ccc(Cl)cc2)CC1	.	9	.	.	.	.	.
O=C1OC(/C=C/c2ccccc2)=NC/1=C\c1cccnc1	-1	-2	82*	0	1	-2	+
CCOc1ccccc1C(=O)Nc1ccc2nc(N3CCN(c4ncccn4)CC3)cc(C)c2c1	.	.	64*	-11	6	.	+
COc1ccc2[nH]c(C(=O)Nc3ccc(F)cc3Br)cc2c1	-1	-5	7	0	0	-3	.
C=C(C)CSc1nnc(-c2ccc(OC)cc2)n1N	0	0	-1	-1	0	-8	.
CC1CCCCN1CC(O)COCc1ccc(Cl)cc1 (stereo unspecified)	.	4	.	.	.	.	.
COCc1cc(C)nc(N/N=C/c2ccc(-c3ccc(Cl)cc3[N+](=O)[O-])o2)c1C#N	4	-7	171*	-2	9	-8	+
COc1ccc(/C=N/c2sc3c(c2C#N)CCN(Cc2ccccc2)C3)c(O)c1	46	4	1	2	1	44	.
CCc1cc2c(CN3CCN(C)CC3)cc(=O)oc2cc1O	18	114*	29	0	1	57*	.
SMILES	Runt-CBFb FRET	RanGTP-Imp inh	Hck Nef HTS	TNF death inh	zVAD death inh	Runt-SMMHC FRET	Hck Nef conf
CC(C)OCCOc1ccc2oc(-c3ccco3)cc(=O)c2c1	.	0	.	.	.	.	.
O=C(Cc1n[nH]c(=O)c2ccccc12)NCc1ccc(Cl)cc1	2	2	11	1	0	0	.
Cc1ccc(-c2nc(N/N=C/c3ccccc3[N+](=O)[O-])c3ccccc3n2)cc1	-1	-1	56*	-12	-1	3	i
CCCCC(=O)NNC(=S)NC(=O)c1cccc([N+](=O)[O-])c1	30	-1	1	-3	0	10	.
CCOCCCNCC(=O)NCC1CCCCC1	1	1	20	0	4	0	.
Cn1c(=N)c(S(=O)(=O)c2ccc(F)cc2)cc2c(=O)n3ccccc3nc21	63*	5	14	-1	0	80*	.
Cc1cc(C)c2c(=O)[nH]c(SCC(=O)c3ccc(C)c(C)c3)nc2n1	-2	?	12	2	0	-5	.
CCC(Sc1nc2ccccc2c2nc3ccccc3n12)C(=O)NCc1ccco1 (stereo unspecified)	-3	0	70*	4	-1	-1	+
CCOc1ccc(C(=O)Nc2ccc3c(c2)OCCO3)cc1	.	1	.	.	.	.	.
NC(=O)c1cccc2c3c([nH]c12)CCCC3	1	85*	29	1	1	4	.
CC(=O)N(C(C)=O)c1ncnc2c1c(-c1ccc(Cl)cc1)nn2C(C)(C)C	-2	5	74*	0	71	-5	i
Cc1ccc(Nc2nc(=O)c3cc([N+](=O)[O-])ccc3s2)cc1	2	6	57*	29	0	-2	i
CCn1c(SCC(=O)Nc2ccc(-c3nc4ccc(C)cc4s3)cc2)nnc1-c1ccccc1	-1	1	62*	-1	.	12	+
C/C(CC(=O)Nc1cccc(Cl)c1Cl)=N\NC(=O)c1ccccc1C	0	-2	24	1	0	0	.
O=C(NCc1ccncc1)Nc1ccccc1F	1	0	23	3	1	1	.
Cc1ccc(-c2csc3ncnc(Nc4ccc(C(=O)O)cc4)c23)cc1	-3	-9	55*	-6	0	-1	i
Cc1ccc(NC(=O)CSc2ncccn2)cc1F	1	96*	3	4	2	-1	.
COc1ccc(NC(=O)c2nc[nH]c2C(=O)N[C@@H](C)C(=O)OC(C)(C)C)cc1	1	-3	53*	1	0	5	i

Screens: PubChem BioAssay, several laboratories
